Screens (PubChem BioAssay)
KCNQ1 block – inhibitors of human KCNQ1 channel, primary screen, cell-based, thallium flux, high-throughput. CHO-K1 KCNQ1, FluxOR thallium flux fluorescence; hits give high values. AID 2642, 2010. hit rate 1.3% among 310,000. B-score at 10 µM. Potassium voltage-gated channel subfamily KQT member 1 (Homo sapiens), P51787;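 active = compounds whose thallium flux B-score, printed positive for inhibition, exceeds three library SD while starting fluorescence stays within three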;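 also: channel opened by potassium depolarization with thallium stimulus after 20 min compound exposure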
KCNQ1 act – potentiators or activators of KCNQ1 channel, primary screen, cell-based, thallium flux, high-throughput | Potassium voltage-gated channel subfamily KQT member 1 (Homo sapiens), P51787 | CHO-K1 KCNQ1, thallium flux FluxOR fluorescence; hits give high values | B-score at 10 µM | hit rate 0.35% among 310,000 | AID 2648, 2010;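 active = fluorescence ratio B-score, a plate-corrected score, at least three library SD, with initial intensity B-score within 5 SD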
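Doses: Single concentration per compound, DMSO matched to controls | Test system: KCNQ1-transfected CHO-K1 cells | Timing: 90 min dye loading and 20 min compound exposure, both at room temperature | Measured by: Kinetic FluxOR thallium fluorescence, 10-s 1-Hz baseline, 110-s post-stimulus read | Medium: Assay buffer with matched DMSO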
hERG protect – hERG rescue from dofetilide block, primary screen, cell-based, CHO-hERG, FluxOR thallium flux, dofetilide IC70. Voltage-gated inwardly rectifying potassium channel KCNH2 (Homo sapiens), Q12809. dofetilide IC70 present. activation (rescue from dofetilide block), less the hit threshold, % at 10 µM. hit rate 0.51% among 310,000. AID 1511, 2009;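 active = activation above the mean of controls blocked by dofetilide plus 5 SD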;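 also: thallium influx through hERG after potassium depolarization seen as dye fluorescence rise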
KCNK9 block – KCNK9 potassium channel inhibitors, primary screen, HEK293 cells, thallium flux. FluxOR thallium flux fluorescence; hits give low values. B-score at 10 µM. hit rate 1.2% among 310,000. AID 488922, 2010;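 active = ratio B-score over 3 SD below the library mean, with starting fluorescence within 5 SD of its mean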;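 also: negative B-score means less thallium flux so channel inhibition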
Kir21 inh – inhibitors of mouse Kir2.1 inward-rectifier potassium channel. AID 1672, 2009. hit rate 0.85% among 310,000. Inward rectifier potassium channel 2 (Mus musculus), P35561. B-score at 10 µM. HEK293-Kir2.1, FluxOR thallium flux fluorescence; hits give low values;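 active = fluorescence ratio B-score at or below minus 3 SD of library scores, with starting-brightness B-score within 2 SD, cut at about -4.2 in these data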;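 also: channel flux triggered by added potassium and thallium sulfate stimulus; B-score of peak minus minimum fluorescence over baseline after thallium stimulus; more negative B-score means stronger Kir2.1 block with less thallium influx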
KCNK3 inh – human KCNK3 channel inhibitors, primary screen, CHO cells, FluxOR thallium flux, B-score | Potassium channel subfamily K member 3 (Homo sapiens), O14649 | AID 602410, 2012 | B-score at 10 µM | hit rate 0.84% among 340,000 | FluxOR fluorescence; hits give low values;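 active = B-score under library mean minus 4 SD, starting fluorescence ratio at most library mean plus 5 SD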;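 also: more negative B-score means stronger inhibition of thallium flux through KCNK3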
Target sequence (O14649 whole entry, looked up): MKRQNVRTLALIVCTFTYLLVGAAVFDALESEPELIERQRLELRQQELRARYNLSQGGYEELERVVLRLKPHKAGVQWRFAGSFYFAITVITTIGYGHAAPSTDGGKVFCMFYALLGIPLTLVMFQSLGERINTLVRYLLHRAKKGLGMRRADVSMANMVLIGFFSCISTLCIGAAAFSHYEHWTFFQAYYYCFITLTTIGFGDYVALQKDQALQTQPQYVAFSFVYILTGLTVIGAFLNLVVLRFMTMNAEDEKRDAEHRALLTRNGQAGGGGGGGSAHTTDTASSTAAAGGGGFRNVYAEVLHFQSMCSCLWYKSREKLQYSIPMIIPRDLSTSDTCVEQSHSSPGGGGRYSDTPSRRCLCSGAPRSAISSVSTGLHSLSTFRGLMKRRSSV
KCNK9 block conf – KCNK9 potassium channel inhibitors, confirmation, HEK293 cells, thallium flux, duplicate | shares compounds with KCNK9 block | FluxOR thallium flux fluorescence | inhibition, % at 10 µM | hit rate 43% among 4,900;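 active = thallium signal inhibited by more than 5 SD of the compound-free buffer control wells, on both duplicate plates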
Kir2-1 spec – mouse Kir2.1 channel inhibition, confirmation, selectivity assay for KCNK9 modulator project, cell-based, HEK293, thallium flux. AID 492993, 2010. inhibition, % at 10 µM. Kir2.1 cells, FluxOR thallium flux fluorescence. hit rate 4% among 4,900. shares compounds with KCNK9 block;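 active = thallium signal drop more than 5 SD beyond the mean of the no-compound control wells, seen in both duplicate plates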;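 also: signal is fluorescence rise after thallium addition divided by baseline fluorescence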
HEK293 Tl ctr – thallium flux in non-induced HEK293 cells, confirmation, counter-screen for KCNK9 inhibitor project, cell-based, second counter screen, non-induced KCNK9-HEK293; shares compounds with KCNK9 block; FluxOR thallium flux; inhibition, % at 10 µM; hit rate 40% among 4,900; AID 492997, 2010;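 active = thallium signal drop beyond 5 SD of the untreated control mean, on both duplicate plates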
Hits are given with their value; n = inactive; x = no result shown. Compounds with a hit are over-represented: about 3.7% of the library has one in this group of screens.

SMILES	KCNQ1 block	KCNQ1 act	hERG protect	KCNK9 block	Kir21 inh	KCNK3 inh	KCNK9 block conf	Kir2-1 spec	HEK293 Tl ctr
CCn1nc(C(=O)NNC(=O)C(Cc2ccccc2)NC(N)=O)c2ccccc2c1=O (stereo not drawn)	x	x	x	x	x	n	x	x	x
CC1CCCN(C(=O)Cc2cn(Cc3cccc(Cl)c3)c3ccccc23)C1 (stereo not drawn)	n	n	n	-14	n	n	72%	46%	37%
O=C(/C=C/c1ccco1)NC(=S)Nc1cccc(-c2nc3ccccc3s2)c1	n	n	n	n	n	n	n	n	n
O=C(CN1CCN(c2cccc(C(F)(F)F)c2)CC1)N(C1CC1)C1CCS(=O)(=O)C1 (stereo not drawn)	x	x	x	x	x	n	x	x	x
O=C(CNC(c1ccccc1)c1ccccc1)Nc1ccccc1-c1ccccc1	n	n	n	-12	n	n	26%	n	42%
COc1ccc(NC(=O)CSCC(=O)Nc2cc(Cl)ccc2N2CCOCC2)cc1	n	n	n	n	n	n	x	x	x
Cc1sc2nc(SCc3nc4ccccc4[nH]3)n(Cc3ccco3)c(=O)c2c1C	n	n	n	-8.3	n	n	26%	n	32%
O=[N+]([O-])c1cc(Cl)ccc1N1CCN(c2cccc(C(F)(F)F)c2)CC1	n	n	n	-11.8	n	n	75.0%	n	51.0%
Cc1ccc(-n2ncc3c2CCCC3NC(=O)CSc2ccccn2)cc1C (stereo not drawn)	n	n	n	n	n	n	n	n	n
C/C(=N\N1CCN(c2ccc(Cl)cc2)CC1)c1cccc([N+](=O)[O-])c1	n	n	n	-11	n	n	44%	n	30%
Cc1cccc(NC2CNC(=O)NC2=O)c1 (stereo not drawn)	x	x	x	x	x	n	x	x	x
COc1ccc(S(=O)(=O)n2ccc(-c3cnc(-c4ccccc4)s3)n2)cc1	n	n	n	-9.99	n	n	n	n	31.0%
O=C(NCCCCc1ccccc1)C12CN(Cc3ccccc3)CC1C(c1cccc([N+](=O)[O-])c1)=NO2 (stereo not drawn)	n	n	n	n	n	n	n	n	n
CCOC(=O)CSc1c(-c2ccc(Cl)cc2)[nH]c2ccccc12	n	n	n	n	n	n	x	x	x
CCOc1ccc(N(CC(=O)NCCSCc2ccco2)S(=O)(=O)c2ccc(C)cc2)cc1	n	n	n	n	n	n	x	x	x
CC1CN(C)CCC1OC(=O)c1ccccc1 (stereo not drawn)	n	n	n	n	n	n	x	x	x
COc1ccccc1N1CCN(C2CCCN(C(=O)c3cccc(-c4ccco4)c3)C2)CC1 (stereo not drawn)	n	n	n	n	n	n	n	n	n
CCN1C[C@@H]2[C@@H]3C(=O)N(C)C(=O)[C@@H]3[C@](C)(C1=O)N2C(=O)c1ccc(Br)cc1	x	x	x	x	x	n	x	x	x
Cc1ccc2c(c1)N(C(=O)CCC(=O)N1CCN(c3ccccc3)CC1)CCO2	n	n	n	n	n	n	x	x	x
CCCC(NC(=O)CCc1c(C)c2cc3c4c(oc3c(C)c2oc1=O)CCCC4)C(=O)O (stereo not drawn)	n	n	n	n	n	n	x	x	x
O=C(Nc1nc(-c2ccccc2)cs1)c1cccc([N+](=O)[O-])c1	n	n	n	n	n	n	x	x	x
CN(C)c1nc(NCc2ccccc2)nc(N/N=C/c2ccc(Cl)cc2Cl)n1	n	n	n	n	n	n	n	n	n
Cc1nc(N2CCN(c3ccccn3)CC2)c2c(C)c(C(=O)N3CCN(c4ccccc4F)CC3)sc2n1	n	n	n	n	n	n	x	x	x
